Reference: ChEMBL document CHEMBL3877244, “Synthesis and biological evaluation of new aryl-alkyl(alkenyl)-4-benzylpiperidines, novel Sigma Receptor (SR) modulators, as potential anticancer-agents” (Eur J Med Chem, 2016)
pIC50, pKi: −log10 of the molar value.

Assays:
[1] = target: Sigma non-opioid intracellular receptor 1 (Cavia porcellus, UniProt Q60492); assay: Displacement of [3H]-pentazocine from sigma 1 receptor in guinea pig brain cortical membrane after 120 mins by scintillation counting analysis; assay type: cell membranes
Sigma non-opioid intracellular receptor 1 (Cavia porcellus, UniProt Q60492), sequence (Q60492 whole entry): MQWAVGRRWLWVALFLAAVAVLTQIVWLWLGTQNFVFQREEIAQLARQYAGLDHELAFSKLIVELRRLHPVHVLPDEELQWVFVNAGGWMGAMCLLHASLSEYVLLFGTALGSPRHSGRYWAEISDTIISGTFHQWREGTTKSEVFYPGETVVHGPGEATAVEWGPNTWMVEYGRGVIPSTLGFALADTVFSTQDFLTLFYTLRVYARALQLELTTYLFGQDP
In short: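 Nonspecific binding defined with unlabeled (+)-pentazocine. Filtration, then scintillation counting. IC50 by nonlinear regression, converted to Ki by Cheng–Prusoff.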

[2] = Displacement of [3H]-DTG from sigma 2 receptor in rat liver after 120 mins by scintillation counting analysis
In short: (§1)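 Rat liver homogenate (150 µg) incubated 120 min at room temperature with 3 nM [³H]-DTG in 50 mM Tris-HCl pH 8.0. (+)-Pentazocine 100 nM masked S1R; haloperidol 10 µM defined nonspecific binding. Ki by Cheng–Prusoff from IC50.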

[3] = Cytotoxicity against human Paca3 cells assessed as decrease in cell viability under starvation condition after 24 hrs by MTS assay; assay type: functional, cell-based; details: Paca3, 24 h
In short: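 Cells starved 24 h in low-glucose medium without FCS, then treated 24 h with compound in serum-free conditions. MTS read-out, OD 490 nm, expressed as percent of untreated control. IC50 read graphically from the dose-response plot. Three independent experiments in octuplicate.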

[4] = Displacement of [3H]DTG from sigma 2 receptor in rat brain homogenates without cerebellum; assay type: tissue-based
[5] = Cytotoxicity against human Paca3 cells assessed as decrease in cell viability using complete medium after 24 hrs by MTS assay; assay type: functional, cell-based; details: Paca3, 24 h
In short: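 Cells in exponential growth, 3×10^3 per well, in medium with 10% FCS. Capan-2, PaCa3, MDA-MB 231, SUM 159 and PC3 were grown in DMEM/Ham's F12 with glutamine 2 mM and insulin 10 µg/ml. U87 was grown in EMEM and LNCaP in RPMI, each with glutamine. Compound 0.1–100 µM, continuous exposure (24 h; 48 h for the 48 h lines). MTS, OD 490 nm. IC50 read graphically. Three independent experiments in octuplicate.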

[6] = Antiproliferative activity against human BxPC3 cells after 24 hrs; assay type: functional, cell-based; details: BXPC-3, 24 h
[7] = Antiproliferative activity against human CFPAC cells after 24 hrs; assay type: functional, cell-based
[8] = Antiproliferative activity against human AsPC1 cells after 24 hrs; assay type: functional, cell-based; details: ASPC1, 24 h
[9] = Antiproliferative activity against mouse Panc02 cells after 24 hrs; assay type: functional, cell-based; details: Panc02, 24 h
[10] = Antiproliferative activity against human PANC1 cells after 24 hrs; assay type: functional, cell-based; details: PANC-1, 24 h
[11] = Antiproliferative activity against human MIAPaCa2 cells after 24 hrs; assay type: functional, cell-based; details: MIA PaCa-2, 24 h
[12] = Displacement of [3H]-DTG from sigma 2 receptor in rat liver membranes after 120 mins by scintillation counting analysis; assay type: cell membranes, Membrane
In short: (§2)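 Rat liver homogenate (150 µg) was incubated 120 min at room temperature with 3 nM [3H]-DTG in 50 mM Tris-HCl pH 8.0, with test compound at 10^-10 to 10^-5 M (final). 100 nM (+)-pentazocine masked S1R and 10 µM haloperidol defined nonspecific binding. Filtration and scintillation counting were used. Ki came from regression IC50 via Cheng-Prusoff.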

[13] = Displacement of [3H]-DTG from sigma 2 receptor in Sprague-Dawley rat liver membranes after 120 mins by scintillation counting analysis; assay type: cell membranes, Membrane; in short: as §1
[14] = target: Sigma non-opioid intracellular receptor 1 (Homo sapiens, UniProt Q99720); assay: Binding affinity to sigma 1 receptor (unknown origin)
Sigma non-opioid intracellular receptor 1 (Homo sapiens, UniProt Q99720), sequence (Q99720 whole entry): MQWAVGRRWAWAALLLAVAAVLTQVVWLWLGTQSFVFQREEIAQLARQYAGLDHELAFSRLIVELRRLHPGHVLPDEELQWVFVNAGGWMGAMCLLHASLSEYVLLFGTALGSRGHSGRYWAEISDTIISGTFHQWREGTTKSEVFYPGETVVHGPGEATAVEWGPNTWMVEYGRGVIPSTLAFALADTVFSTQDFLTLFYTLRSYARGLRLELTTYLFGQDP

[15] = Binding affinity to sigma 2 receptor (unknown origin); in short: as §2

| SMILES | pKi [1] | pKi [2] | also measured |
| --- | --- | --- | --- |
| CC(O)(CCN1CCC(Cc2ccccc2)CC1)c1ccccc1 (racemic) | 8.01 | 7.24 | – |
| CC(CCN1CCC(Cc2ccccc2)CC1)c1ccc2ccccc2c1 (single isomer, unassigned; (-)) | 8.16 | 7.01 | – |
| CC(O)(CCN1CCC(Cc2ccccc2)CC1)c1ccc2cc(O)ccc2c1 (racemic) | 7.57 | 6.93 | – |
| CC(O)(CCN1CCC(Cc2ccccc2)CC1)c1ccccc1 (stereo in doubt; 2b) | 7.40 | 6.62 | – |
| CC(CCN1CCC(Cc2ccccc2)CC1)c1ccc2cc(O)ccc2c1 (stereo in doubt; 12) | 7.23 | 6.50 | – |
| CC(O)(CCN1CCC(Cc2ccccc2)CC1)c1ccc2ccccc2c1 (stereo in doubt; 1b) | 7.96 | 7.10 | – |
| CC(CCN1CCC(Cc2ccccc2)CC1)c1ccc2cc(O)ccc2c1 (single isomer, unassigned; (+)) | 7.46 | 6.24 | – |
| Fc1ccc(-n2cc(CCCCN3CCC4(CC3)OCc3ccccc34)c3ccccc32)cc1 [SIRAMESINE] | – | – | pIC50 [3]: 5.22; pKi [4]: 9.92; pIC50 [5]: 4.34 |
| CC(O)(CCN1CCC(Cc2ccccc2)CC1)c1ccc2cc(O)ccc2c1 (stereo in doubt; 9a) | 7.15 | 7.17 | – |
| O[C@@H](CN1C2CCC1CC(c1ccccc1)C2)c1cccc(Br)c1 (stereo not given in full) | – | – | pIC50 [6]: ≥ 4.00; pIC50 [7]: ≥ 4.00; pIC50 [8]: ≥ 4.00; pIC50 [9]: ≥ 4.00; pIC50 [10]: ≥ 4.00; pIC50 [11]: ≥ 4.00; pKi [12]: 7.91 |
| CC(CCN1CCC(Cc2ccccc2)CC1)c1ccc2ccccc2c1 (single isomer, unassigned; (+)) | 8.22 | 7.59 | – |
| C/C(=C\CN1CCC(Cc2ccccc2)CC1)c1ccc2cc(O)ccc2c1 | 8.02 | 6.52 | – |
| CC(CCN1CCC(Cc2ccccc2)CC1)c1ccccc1 (racemic) | 8.68 | 8.19 | – |
| CC(O)(CCN1CCC(Cc2ccccc2)CC1)c1ccccc1 (stereo in doubt; 2a) | 7.57 | 6.47 | – |
| COc1ccc(C)cc1NC(=O)OC1CC2CCCC(C1)N2Cc1ccc(N(C)C)cc1 (stereo not given) | – | – | pIC50 [6]: ≥ 4.00; pIC50 [7]: ≥ 4.00; pIC50 [8]: ≥ 4.00; pIC50 [9]: ≥ 4.00; pIC50 [10]: ≥ 4.00; pIC50 [11]: ≥ 4.00 |
| CC(CCN1CCC(Cc2ccccc2)CC1)c1ccccc1 (stereo in doubt; 6b) | 8.52 | 8.10 | – |
| CC(CCN1CCC(Cc2ccccc2)CC1)c1ccccc1 (single isomer, unassigned; (+)) | 8.54 | 8.05 | – |
| CC(O)(CCN1CCC(Cc2ccccc2)CC1)c1ccc2ccccc2c1 (racemic) | 8.16 | 7.20 | – |
| CC(CCN1CCC(Cc2ccccc2)CC1)c1ccc2cc(O)ccc2c1 (single isomer, unassigned; (-)) | 7.89 | 6.98 | – |
| C/C(=C\CN1CCC(Cc2ccccc2)CC1)c1ccccc1 | 9.15 | 7.33 | – |
| CC(O)(CCN1CCC(Cc2ccccc2)CC1)c1ccc2cc(O)ccc2c1 (single isomer, unassigned; (-)) | 7.21 | 6.04 | – |
| CC(O)(CCN1CCC(Cc2ccccc2)CC1)c1ccc2ccccc2c1 (single isomer, unassigned; (+)) | 8.00 | 7.09 | – |
| C[C@@H]1CN(CCCn2c3ccccc3c3ccccc32)C[C@H](C)N1 [RIMCAZOLE] | – | – | pKi [13]: 6.52 |
| CC(CCN1CCC(Cc2ccccc2)CC1)c1ccc2ccccc2c1 (racemic) | 8.25 | 6.84 | – |
| COc1ccc(C)cc1NC(=O)OC1CC2CCCC(C1)N2CCCCCCN (stereo not given) | – | – | pIC50 [6]: ≥ 4.00; pIC50 [7]: ≥ 4.00; pIC50 [8]: ≥ 4.00; pIC50 [9]: ≥ 4.00; pIC50 [10]: ≥ 4.00; pIC50 [11]: ≥ 4.00 |
| COc1ccc(C)cc1NC(=O)OC1CC2CCCC(C1)N2CCCCCCCCCCN (stereo not given) | – | – | pKi [14]: 6.88; pKi [15]: 7.72 |
